Test results: ChEMBL document CHEMBL3813688, “Synthesis, antitumor activity and mechanism of action of novel 1,3-thiazole derivatives containing hydrazide-hydrazone and carboxamide moiety” (Bioorg Med Chem Lett, 2016)
Values after ≈ are worked out from the molar mass of the structure shown.

Tests used:
[1] = Cytotoxicity against human BCG823 cells assessed as cell growth inhibition after 72 hrs by MTT assay; format: functional, cell-based; details: BCG823, 72 h
Procedure, shortened: (§1)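 MTT growth assay in human cancer lines (MCF-7, HepG2, BGC-823, HeLa, A549), 72 h after treatment; 5-fluorouracil as reference. IC50 (μg/mL) taken as concentration giving 50% growth inhibition versus untreated control.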

MCF7 [2] = test: Cytotoxicity against human MCF7 cells assessed as cell growth inhibition after 72 hrs by MTT assay; format: functional, cell-based; details: MCF7, 72 h; procedure, shortened: as §1
A549 [3] = test: Cytotoxicity against human A549 cells assessed as cell growth inhibition after 72 hrs by MTT assay; format: functional, cell-based; details: A549, 72 h; procedure, shortened: as §1
HeLa [4] = test: Cytotoxicity against human HeLa cells assessed as cell growth inhibition after 72 hrs by MTT assay; format: functional, cell-based; procedure, shortened: as §1
HepG2 [5] = test: Cytotoxicity against human HepG2 cells assessed as cell growth inhibition after 72 hrs by MTT assay; format: functional, cell-based; details: HepG2, 72 h; procedure, shortened: as §1
HeLa [6] = test: Cytotoxicity against human HeLa cells assessed as cell growth inhibition at 20 ug/ml after 72 hrs by MTT assay; format: functional; details: read-out: GI
A549 [7] = test: Cytotoxicity against human A549 cells assessed as cell growth inhibition at 20 ug/ml after 72 hrs by MTT assay; format: functional; details: A549, 72 h, read-out: GI
[8] = tested on: MCF-7, HepG2, BGC-823, HeLa, A549 cancer cell lines (Homo sapiens); test: Cytotoxicity against human MCF-7, HepG2, BGC-823, HeLa and A549 cells assessed as cell growth inhibition at 20 ug/ml after 72 hrs by MTT assay; details: read-out: GI
MCF7 [9] = test: Cytotoxicity against human MCF7 cells assessed as cell growth inhibition at 20 ug/ml after 72 hrs by MTT assay; format: functional; details: MCF7, 72 h, read-out: GI
HepG2 [10] = test: Cytotoxicity against human HepG2 cells assessed as cell growth inhibition at 20 ug/ml after 72 hrs by MTT assay; format: functional; details: HepG2, 72 h, read-out: GI
[11] = Cytotoxicity against human BCG823 cells assessed as cell growth inhibition at 20 ug/ml after 72 hrs by MTT assay; format: functional; details: BCG823, 72 h, read-out: GI

Row | SMILES | IC50 [1] [mg/L] | IC50 (MCF7 [2]) [mg/L] | IC50 (A549 [3]) [mg/L] | IC50 (HeLa [4]) [mg/L] | IC50 (HepG2 [5]) [mg/L] | inhibition of growth at 20 µg/mL (HeLa [6]) [%] | inhibition of growth at 20 µg/mL (A549 [7]) [%] | inhibition at 72 h, 20 ug/ml [8] [%] | inhibition of growth at 20 µg/mL (MCF7 [9]) [%] | inhibition of growth at 20 µg/mL (HepG2 [10]) [%] | inhibition of growth at 20 µg/mL [11] [%]
1 | CN(C(=O)NC(=O)c1c(F)cccc1F)c1nc(C(F)(F)F)c(C(=O)N/N=C/c2cc(C(F)(F)F)cc(C(F)(F)F)c2)s1 | 5.28 (≈ 8.16 µM) | 6.85 (≈ 10.6 µM) | 17.3 (≈ 26.7 µM) | 5.62 (≈ 8.68 µM) | 6.28 (≈ 9.7 µM) | – | – | – | – | – | –
2 | CN(C(=O)NC(=O)c1c(F)cccc1F)c1nc(C(F)(F)F)c(C(=O)N/N=C/c2cccc(C(F)(F)F)c2)s1 | 25.9 (≈ 44.6 µM) | 21.8 (≈ 37.6 µM) | 27.6 (≈ 47.6 µM) | 21.6 (≈ 37.3 µM) | 27.9 (≈ 48.1 µM) | – | – | – | – | – | –
3 | CN(C(=O)NC(=O)c1ccc(Cl)cc1Cl)c1nc(C(F)(F)F)c(C(=O)N/N=C/c2ccc([N+](=O)[O-])cc2)s1 | 2.13 (≈ 3.61 µM) | 6.74 (≈ 11.4 µM) | 6.44 (≈ 10.9 µM) | 5.12 (≈ 8.69 µM) | 6.85 (≈ 11.6 µM) | – | – | – | – | – | –
4 | CN(C(=O)NC(=O)c1ccc(Cl)cc1Cl)c1nc(C(F)(F)F)c(C(=O)N/N=C/c2ccccc2C(F)(F)F)s1 | 5.73 (≈ 9.36 µM) | 9.12 (≈ 14.9 µM) | 15.3 (≈ 25 µM) | 9 (≈ 14.7 µM) | 10.7 (≈ 17.4 µM) | – | – | – | – | – | –
5 | Cc1nc(N(C)C(=O)NC(=O)c2c(F)cccc2F)sc1C(=O)N/N=C/c1ccccc1 | – | – | – | – | 54.3 (≈ 119 µM) | – | – | – | – | – | –
6 | CN(C(=O)NC(=O)c1cccc(C(F)(F)F)c1)c1nc(C(F)(F)F)c(C(=O)N/N=C/c2cccc(C(F)(F)F)c2)s1 | 4.6 (≈ 7.52 µM) | 3.7 (≈ 6.05 µM) | 8.16 (≈ 13.3 µM) | 4.81 (≈ 7.87 µM) | 5.79 (≈ 9.47 µM) | – | – | – | – | – | –
7 | CN(C(=O)NC(=O)c1ccc(Cl)cc1Cl)c1nc(C(F)(F)F)c(C(=O)N/N=C/c2ccc(C(F)(F)F)cc2)s1 | 3.08 (≈ 5.03 µM) | 8.42 (≈ 13.8 µM) | 9.4 (≈ 15.4 µM) | 7.99 (≈ 13 µM) | 12.4 (≈ 20.3 µM) | – | – | – | – | – | –
8 | CCOC(=O)c1sc(NC)nc1C(F)(F)F | – | – | – | – | – | < 10 | < 10 | < 10 | < 10 | < 10 | < 10
9 | CN(C(=O)NC(=O)c1cccc(C(F)(F)F)c1)c1nc(C(F)(F)F)c(C(=O)N/N=C/c2ccc(C(F)(F)F)cc2)s1 | 4.22 (≈ 6.9 µM) | 6.5 (≈ 10.6 µM) | 6.2 (≈ 10.1 µM) | 7.35 (≈ 12 µM) | 7.71 (≈ 12.6 µM) | – | – | – | – | – | –
10 | CN(C(=O)NC(=O)c1cccc([N+](=O)[O-])c1)c1nc(C(F)(F)F)c(C(=O)N/N=C/c2ccccc2C(F)(F)F)s1 | 3.97 (≈ 6.75 µM) | 4.73 (≈ 8.04 µM) | 5.45 (≈ 9.26 µM) | 4.15 (≈ 7.05 µM) | 4.8 (≈ 8.16 µM) | – | – | – | – | – | –
11 | Cc1nc(N(C)C(=O)NC(=O)c2c(F)cccc2F)sc1C(=O)N/N=C/c1ccc(Cl)cc1 | – | – | – | – | > 100 | – | – | – | – | – | –
12 | COc1cc(/C=N/NC(=O)c2sc(N(C)C(=O)NC(=O)c3c(F)cccc3F)nc2C)cc(OC)c1OC | – | – | – | – | > 100 | – | – | – | – | – | –
13 | Cc1nc(N(C)C(=O)NC(=O)c2c(F)cccc2F)sc1C(=O)N/N=C/c1ccccc1F | – | – | – | – | > 100 | – | – | – | – | – | –
14 | CN(C(=O)NC(=O)c1c(F)cccc1F)c1nc(C(F)(F)F)c(C(=O)N/N=C/c2ccc(C(F)(F)F)cc2)s1 | 34.9 (≈ 60.2 µM) | 35.3 (≈ 61 µM) | 40.1 (≈ 69.2 µM) | 30.6 (≈ 52.8 µM) | 49.6 (≈ 85.6 µM) | – | – | – | – | – | –
15 | CN(C(=O)NC(=O)c1ccc(F)c(F)c1)c1nc(C(F)(F)F)c(C(=O)N/N=C/c2ccc([N+](=O)[O-])cc2)s1 | 2.99 (≈ 5.37 µM) | 4.81 (≈ 8.64 µM) | 5.78 (≈ 10.4 µM) | 5.08 (≈ 9.13 µM) | 6.23 (≈ 11.2 µM) | – | – | – | – | – | –
16 | COc1ccc(/C=N/NC(=O)c2sc(N(C)C(=O)NC(=O)c3c(F)cccc3F)nc2C)cc1 | – | – | – | – | 22.7 (≈ 46.5 µM) | – | – | – | – | – | –
17 | CN(C(=O)NC(=O)c1ccc([N+](=O)[O-])cc1)c1nc(C(F)(F)F)c(C(=O)N/N=C/c2cccc(C(F)(F)F)c2)s1 | 1.67 (≈ 2.84 µM) | 4.39 (≈ 7.46 µM) | 5.42 (≈ 9.21 µM) | 4.12 (≈ 7 µM) | 4.73 (≈ 8.04 µM) | – | – | – | – | – | –
18 | CN(C(=O)NC(=O)c1ccccc1)c1nc(C(F)(F)F)c(C(=O)N/N=C/c2cccc([N+](=O)[O-])c2)s1 | 13.6 (≈ 26.1 µM) | 15.4 (≈ 29.6 µM) | 20.7 (≈ 39.7 µM) | 11.2 (≈ 21.6 µM) | 14.3 (≈ 27.5 µM) | – | – | – | – | – | –
19 | CN(C(=O)NC(=O)c1ccccc1[N+](=O)[O-])c1nc(C(F)(F)F)c(C(=O)N/N=C/c2ccc([N+](=O)[O-])cc2)s1 | 15.7 (≈ 27.7 µM) | 21.2 (≈ 37.5 µM) | 17.6 (≈ 31.2 µM) | 18.4 (≈ 32.6 µM) | 25.2 (≈ 44.6 µM) | – | – | – | – | – | –
20 | Cc1nc(N(C)C(=O)NC(=O)c2c(F)cccc2F)sc1C(=O)N/N=C/c1ccc(Cl)cc1Cl | – | – | – | – | 70 (≈ 133 µM) | – | – | – | – | – | –
21 | CN(C(=O)NC(=O)c1c(F)cccc1F)c1nc(C(F)(F)F)c(C(=O)N/N=C/c2ccccc2C(F)(F)F)s1 | 16.9 (≈ 29.3 µM) | 20.4 (≈ 35.3 µM) | 17.9 (≈ 30.9 µM) | 19.6 (≈ 33.8 µM) | 26.1 (≈ 45 µM) | – | – | – | – | – | –
